# Activity calls are given as the source filed them. No cut-off for these calls is given here.
# How the values were obtained:
# Plasmodium falciparum [1] = assay: Antimalarial activity against chloroquine/quinine-resistant asexual blood stage Plasmodium falciparum S35 after 72 hrs by SYBR green-based fluorometric analysis; format: functional; settings: S35, 72 h
# Procedure, shortened: (§1)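 Mid-ring-stage cultures (~6-10 h post-invasion) at 1% parasitemia and 2% hematocrit, in triplicate. Twofold serial dilutions from a top concentration of 100 nM. Incubated 72 h at 37 °C under 5% CO2/5% O2/90% N2. Lysis buffer containing 5×SYBR Green I added, 20 min in the dark, fluorescence read at ex 485/em 538 nm. EC50 derived.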
# [2] = Inhibition of Plasmodium falciparum NDH2 S497R mutant expressed in Escherichia coli DH5alpha competent cells using NADH and ubiquinone-1 as substrate by spectrophotometric analysis
# Procedure, shortened: (§2)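 Recombinant PfNDH2 point or double mutants assayed spectrophotometrically at 25 °C. Buffer: 50 mM MOPS pH 7.0, 150 mM NaCl, 1 mM EDTA, 0.01% Triton X-100. Substrates 50 µM NADH and 30 µM ubiquinone-1, with 0.5 nM enzyme and selected inhibitor concentrations.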
# Plasmodium falciparum [3] = assay: Synergistic antimalarial activity against Plasmodium falciparum in presence of quinine; format: functional
# Procedure, shortened: (§3)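 In vitro drug interaction analyses with other antimalarials against P. falciparum. Experiments repeated three times; error bars s.e.m.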
# Plasmodium falciparum [4] = assay: Antimalarial activity against chloroquine-resistant asexual blood stage Plasmodium falciparum GB4 after 72 hrs by SYBR green-based fluorometric analysis; format: functional; settings: GB4, 72 h; procedure, shortened: as §1
# Plasmodium falciparum [5] = assay: Synergistic antimalarial activity against Plasmodium falciparum in presence of dihydroartemisinin; format: functional; procedure, shortened: as §3
# Plasmodium falciparum [6] = assay: Antimalarial activity against chloroquine/quinine/sulfadoxine-pyrimethamine/amodiaquine-resistant asexual blood stage Plasmodium falciparum PC26 after 72 hrs by SYBR green-based fluorometric analysis; format: functional; settings: PC26, 72 h; procedure, shortened: as §1
# Plasmodium yoelii [7] = assay: Antimalarial activity against Plasmodium yoelii YM infected in BALB/c mouse assessed as parasite growth inhibition at 90 mg/kg, sc administered BID for 4 days starting at 96 hrs post infection, 8 hrs apart by Giemsa-staining based microscopic analysis; format: functional; settings: read-out: GI
# Procedure, shortened: (§4)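 P. yoelii-infected mice, n=3 per group. Subcutaneous injection twice daily, 8 h apart, for 4 days starting at 96 h post infection. Growth inhibition read from blood smears at 24 h post treatment. Cure time taken as the minimum period to cure all mice in the group. DMSO controls included.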
# [8] = Inhibition of Plasmodium falciparum NDH2 D171R mutant expressed in Escherichia coli DH5alpha competent cells using NADH and ubiquinone-1 as substrate by spectrophotometric analysis; procedure, shortened: as §2
# Plasmodium falciparum [9] = assay: Antimalarial activity against dihydroartemisinin-resistant asexual blood stage Plasmodium falciparum 803 after 72 hrs by SYBR green-based fluorometric analysis; format: functional; settings: Plasmodium falciparum, 803, 72 h; procedure, shortened: as §1
# Plasmodium falciparum [10] = assay: Antimalarial activity against multi drug-resistant asexual blood stage Plasmodium falciparum Fab9 after 72 hrs by SYBR green-based fluorometric analysis; format: functional; settings: Fab9, 72 h; procedure, shortened: as §1
# [11] = Inhibition of Plasmodium falciparum NDH2 Y475R mutant expressed in Escherichia coli DH5alpha competent cells using NADH and ubiquinone-1 as substrate by spectrophotometric analysis; procedure, shortened: as §2
# Plasmodium yoelii [12] = assay: Antimalarial activity against Plasmodium yoelii YM infected in BALB/c mouse assessed as parasite growth inhibition at 30 mg/kg, sc administered BID for 4 days starting at 96 hrs post infection, 8 hrs apart by Giemsa-staining based microscopic analysis; format: functional; settings: read-out: GI; procedure, shortened: as §4
# [13] = Inhibition of Plasmodium falciparum NDH2 N92R/S497R double mutant expressed in Escherichia coli DH5alpha competent cells using NADH and ubiquinone-1 as substrate by spectrophotometric analysis; procedure, shortened: as §2
# Plasmodium yoelii [14] = assay: Antimalarial activity against Plasmodium yoelii YM infected in BALB/c mouse assessed as time duration for parasite cure at 30 mg/kg, sc administered BID for 4 days starting at 96 hrs post infection, 8 hrs apart by Giemsa-staining based microscopic analysis; format: functional; procedure, shortened: as §4
# Plasmodium yoelii [15] = assay: Antimalarial activity against Plasmodium yoelii YM infected in BALB/c mouse assessed as parasite growth inhibition at 10 mg/kg, sc administered QD for 4 days starting at 96 hrs post infection by Giemsa-staining based microscopic analysis; format: functional; settings: read-out: GI
# Procedure, shortened: (§5)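 P. yoelii-infected mice, n=3 per group. Subcutaneous injection once daily for 4 days starting at 96 h post infection. Parasitemia followed on blood-smear microscopy, with inhibition measured at 24 h post treatment. Cure time taken as the minimum period to cure all mice; survival recorded at 40 days. DMSO controls included.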
# Plasmodium yoelii [16] = assay: Antimalarial activity against Plasmodium yoelii YM infected in BALB/c mouse assessed as mouse survival at 30 mg/kg, sc administered BID for 4 days starting at 96 hrs post infection, 8 hrs apart by Giemsa-staining based microscopic analysis; format: functional
# Procedure, shortened: (§6)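 Mice inoculated with 1×106 P. yoelii parasites. Subcutaneous dosing for 4 days starting 96 h post infection, given once daily or twice daily 8 h apart. Parasitemia followed on Giemsa-stained blood smears. Survival recorded at 40 days post infection; groups of n=3. DMSO-only mice served as untreated controls.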
# Plasmodium falciparum [17] = assay: Antimalarial activity against quinine-resistant asexual blood stage Plasmodium falciparum C2A after 72 hrs by SYBR green-based fluorometric analysis; format: functional; procedure, shortened: as §1
# Plasmodium yoelii [18] = assay: Antimalarial activity against Plasmodium yoelii YM infected in BALB/c mouse assessed as parasite growth inhibition at 5 mg/kg, sc administered QD for 4 days starting at 2 hrs post infection by Giemsa-staining based microscopic analysis; format: functional; settings: read-out: GI
# Procedure, shortened: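 P. yoelii-infected mice, n=3 per group. Subcutaneous injection once daily for 4 days starting at 2 h post infection. Growth inhibition determined at 24 h post treatment by blood-smear microscopy. Cure time taken as the minimum period to cure all mice in the group.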
# Plasmodium yoelii [19] = assay: Antimalarial activity against Plasmodium yoelii YM infected in BALB/c mouse assessed as mouse survival at 5 mg/kg, sc administered QD for 4 days starting at 2 hrs post infection by Giemsa-staining based microscopic analysis; format: functional
# Procedure, shortened: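 Mice inoculated with 1×106 P. yoelii parasites, then dosed subcutaneously once daily for 4 days starting 2 h post infection. Parasitemia followed by microscopy of blood smears. Survival scored at 40 days post infection in groups of n=3 mice. DMSO-only controls.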
# Plasmodium yoelii [20] = assay: Antimalarial activity against Plasmodium yoelii YM infected in BALB/c mouse assessed as mouse survival at 10 mg/kg, sc administered QD for 4 days starting at 96 hrs post infection by Giemsa-staining based microscopic analysis; format: functional; procedure, shortened: as §6
# Plasmodium falciparum [21] = assay: Antimalarial activity against sulfadoxine-pyrimethamine/mefloquine resistant asexual blood stage Plasmodium falciparum CP286 after 72 hrs by SYBR green-based fluorometric analysis; format: functional; settings: CP286, 72 h; procedure, shortened: as §1
# Plasmodium yoelii [22] = assay: Antimalarial activity against Plasmodium yoelii YM infected in BALB/c mouse assessed as parasite growth inhibition at 10 mg/kg, sc administered BID for 4 days starting at 96 hrs post infection, 8 hrs apart by Giemsa-staining based microscopic analysis; format: functional; settings: read-out: GI; procedure, shortened: as §4
# Plasmodium yoelii [23] = assay: Antimalarial activity against Plasmodium yoelii YM infected in BALB/c mouse assessed reduction in parasitemia at 10 mg/kg/day, sc for 4 days by Giemsa-staining based microscopic analysis; format: functional, organism-based; procedure, shortened: as §5
# Plasmodium falciparum [24] = assay: Antimalarial activity against chloroquine/quinine/sulfadoxine-pyrimethamine/amodiaquine-resistant asexual blood stage Plasmodium falciparum Dd2 after 72 hrs by SYBR green-based fluorometric analysis; format: functional; settings: Dd2, 72 h; procedure, shortened: as §1
compound,measurement,setting,value
Cc1c(-c2ccc(Cc3ccc(OC(F)(F)F)cc3)cc2)[nH]c2cccc(F)c2c1=O,EC50,Plasmodium falciparum [1],5.48 nM
same,IC50,[2],17.1 nM
same,fractional inhibitory concentration index (FICI),Plasmodium falciparum [3],2.33
same,EC50,Plasmodium falciparum [4],8.16 nM
same,fractional inhibitory concentration index (FICI),Plasmodium falciparum [5],0.56
same,EC50,Plasmodium falciparum [6],5.92 nM
same,inhibition in vivo at 90 mg/kg,Plasmodium yoelii [7],100%
same,IC50,[8],9.74 nM
same,EC50,Plasmodium falciparum [9],5.56 nM
same,EC50,Plasmodium falciparum [10],6.25 nM
same,IC50,[11],31.7 nM
same,inhibition in vivo at 30 mg/kg,Plasmodium yoelii [12],100%
same,IC50,[13],123 nM
same,Time,Plasmodium yoelii [14],4 days
same,inhibition in vivo at 10 mg/kg,Plasmodium yoelii [15],98.4%
same,survival at 30 mg/kg,Plasmodium yoelii [16],100%
same,EC50,Plasmodium falciparum [17],7.18 nM
same,inhibition in vivo at 5 mg/kg,Plasmodium yoelii [18],100%
same,survival at 5 mg/kg,Plasmodium yoelii [19],100%
same,survival at 10 mg/kg,Plasmodium yoelii [20],100%
same,EC50,Plasmodium falciparum [21],9.58 nM
same,inhibition in vivo at 10 mg/kg,Plasmodium yoelii [22],100%
same,Activity,Plasmodium yoelii [23],Active
same,EC50,Plasmodium falciparum [24],3.83 nM

# — ChEMBL document CHEMBL4007417, “Target Elucidation by Cocrystal Structures of NADH-Ubiquinone Oxidoreductase of Plasmodium falciparum (PfNDH2) with Small Molecule To Eliminate Drug-Resistant Malaria” (J Med Chem, 2017)
